Here are results for one molecule from ChEMBL document CHEMBL4145462, “Nitrogen-containing ecdysteroid derivatives vs. multi-drug resistance in cancer: Preparation and antitumor activity of oximes, oxime ethers and a lactam” (Eur J Med Chem, 2018).

One test can be described thus: Synergistic cytotoxicity against mouse L5178 cells expressing human ABCB1 assessed as combination index at ED75 using 7.5:1 test compound to doxorubicin ratio after 48 hrs by MTT-based checkerboard microplate method. In kind it is functional. The essentials:
(§1)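 Checkerboard microplate combinations of compound with doxorubicin at constant molar ratios. 5 × 10^4 cells/well in McCoy's 5A, 48 h at 37°C, 5% CO2. MTT added to 0.5 mg/mL final for 4 h, SDS/HCl overnight, OD read at 540 and 630 nm. Combination indices derived per ratio for 50%, 75% and 90% growth inhibition by median-effect analysis.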
With `CCO/N=C1/C=C2[C@H](CC[C@]3(C)[C@@H]([C@@]4(C)OC(C)(C)O[C@@H]4CCC(C)(C)O)CC[C@@]23O)[C@@]2(C)C[C@@H]3OC(C)(C)O[C@@H]3C[C@@H]12`, the CI is 0.16.

A further test is described as follows: Synergistic cytotoxicity against mouse L5178 cells expressing human ABCB1 assessed as combination index at ED90 using 7.5:1 test compound to doxorubicin ratio after 48 hrs by MTT-based checkerboard microplate method. In kind it is functional. In outline:
as §1
Take `CCO/N=C1/C=C2[C@H](CC[C@]3(C)[C@@H]([C@@]4(C)OC(C)(C)O[C@@H]4CCC(C)(C)O)CC[C@@]23O)[C@@]2(C)C[C@@H]3OC(C)(C)O[C@@H]3C[C@@H]12`: the CI was determined as 0.17.

Another test is described as follows: Synergistic cytotoxicity against mouse L5178 cells assessed as combination index at ED75 using 37.5:1 test compound to doxorubicin ratio after 48 hrs by MTT-based checkerboard microplate method. Type of test: functional. In outline:
as §1
Turning to `CCO/N=C1/C=C2[C@H](CC[C@]3(C)[C@@H]([C@@]4(C)OC(C)(C)O[C@@H]4CCC(C)(C)O)CC[C@@]23O)[C@@]2(C)C[C@@H]3OC(C)(C)O[C@@H]3C[C@@H]12`, the CI turned out to be 0.52.

Another test is described as follows: Synergistic cytotoxicity against mouse L5178 cells expressing human ABCB1 assessed as combination index at ED75 using 3.75:1 test compound to doxorubicin ratio after 48 hrs by MTT-based checkerboard microplate method. Type of test: functional. The essentials:
as §1
Take `CCO/N=C1/C=C2[C@H](CC[C@]3(C)[C@@H]([C@@]4(C)OC(C)(C)O[C@@H]4CCC(C)(C)O)CC[C@@]23O)[C@@]2(C)C[C@@H]3OC(C)(C)O[C@@H]3C[C@@H]12`: the CI is 0.16.

The nature of the next test: Synergistic cytotoxicity against mouse L5178 cells expressing human ABCB1 assessed as combination index at ED90 using 3.75:1 test compound to doxorubicin ratio after 48 hrs by MTT-based checkerboard microplate method. Type of test: functional. In outline:
as §1
Consider `CCO/N=C1/C=C2[C@H](CC[C@]3(C)[C@@H]([C@@]4(C)OC(C)(C)O[C@@H]4CCC(C)(C)O)CC[C@@]23O)[C@@]2(C)C[C@@H]3OC(C)(C)O[C@@H]3C[C@@H]12`, for which the CI was determined as 0.13.

The nature of a further test: Synergistic cytotoxicity against mouse L5178 cells assessed as combination index at ED50 using 75:1 test compound to doxorubicin ratio after 48 hrs by MTT-based checkerboard microplate method. Type of test: functional. In outline:
as §1
For `CCO/N=C1/C=C2[C@H](CC[C@]3(C)[C@@H]([C@@]4(C)OC(C)(C)O[C@@H]4CCC(C)(C)O)CC[C@@]23O)[C@@]2(C)C[C@@H]3OC(C)(C)O[C@@H]3C[C@@H]12`, the CI amounted to 0.58.

The nature of the next test: Synergistic cytotoxicity against mouse L5178 cells assessed as combination index at ED75 using 75:1 test compound to doxorubicin ratio after 48 hrs by MTT-based checkerboard microplate method. In kind it is functional. The essentials: as §1
Regarding `CCO/N=C1/C=C2[C@H](CC[C@]3(C)[C@@H]([C@@]4(C)OC(C)(C)O[C@@H]4CCC(C)(C)O)CC[C@@]23O)[C@@]2(C)C[C@@H]3OC(C)(C)O[C@@H]3C[C@@H]12`, the CI came out at 0.58.

Another test in a line: Synergistic cytotoxicity against mouse L5178 cells assessed as combination index at ED90 using 75:1 test compound to doxorubicin ratio after 48 hrs by MTT-based checkerboard microplate method. Type of test: functional. The essentials: as §1
Regarding `CCO/N=C1/C=C2[C@H](CC[C@]3(C)[C@@H]([C@@]4(C)OC(C)(C)O[C@@H]4CCC(C)(C)O)CC[C@@]23O)[C@@]2(C)C[C@@H]3OC(C)(C)O[C@@H]3C[C@@H]12`, the CI is on record as 0.58.

A short description of the next test: Synergistic cytotoxicity against mouse L5178 cells assessed as combination index at ED75 using 300:1 test compound to doxorubicin ratio after 48 hrs by MTT-based checkerboard microplate method. Type of test: functional. The essentials:
as §1
For `CCO/N=C1/C=C2[C@H](CC[C@]3(C)[C@@H]([C@@]4(C)OC(C)(C)O[C@@H]4CCC(C)(C)O)CC[C@@]23O)[C@@]2(C)C[C@@H]3OC(C)(C)O[C@@H]3C[C@@H]12`, the CI amounted to 0.88.

The nature of the next test: Synergistic cytotoxicity against mouse L5178 cells assessed as combination index at ED90 using 300:1 test compound to doxorubicin ratio after 48 hrs by MTT-based checkerboard microplate method. Type of test: functional. In outline: as §1
As for `CCO/N=C1/C=C2[C@H](CC[C@]3(C)[C@@H]([C@@]4(C)OC(C)(C)O[C@@H]4CCC(C)(C)O)CC[C@@]23O)[C@@]2(C)C[C@@H]3OC(C)(C)O[C@@H]3C[C@@H]12`, the CI stood at 0.98.

Another test is described as follows: Synergistic cytotoxicity against mouse L5178 cells assessed as combination index at ED50 using 600:1 test compound to doxorubicin ratio after 48 hrs by MTT-based checkerboard microplate method. Type of test: functional. In outline:
as §1
Take `CCO/N=C1/C=C2[C@H](CC[C@]3(C)[C@@H]([C@@]4(C)OC(C)(C)O[C@@H]4CCC(C)(C)O)CC[C@@]23O)[C@@]2(C)C[C@@H]3OC(C)(C)O[C@@H]3C[C@@H]12`: the CI amounted to 0.75.

The next test is described as follows: Synergistic cytotoxicity against mouse L5178 cells assessed as combination index at ED75 using 600:1 test compound to doxorubicin ratio after 48 hrs by MTT-based checkerboard microplate method. Type of test: functional. In outline: as §1
As for `CCO/N=C1/C=C2[C@H](CC[C@]3(C)[C@@H]([C@@]4(C)OC(C)(C)O[C@@H]4CCC(C)(C)O)CC[C@@]23O)[C@@]2(C)C[C@@H]3OC(C)(C)O[C@@H]3C[C@@H]12`, the CI stood at 0.83.

The next test is described as follows: Synergistic cytotoxicity against mouse L5178 cells assessed as combination index at ED90 using 600:1 test compound to doxorubicin ratio after 48 hrs by MTT-based checkerboard microplate method. In kind it is functional. The essentials: as §1
For `CCO/N=C1/C=C2[C@H](CC[C@]3(C)[C@@H]([C@@]4(C)OC(C)(C)O[C@@H]4CCC(C)(C)O)CC[C@@]23O)[C@@]2(C)C[C@@H]3OC(C)(C)O[C@@H]3C[C@@H]12`, the CI was determined as 0.94.
